# ChEMBL document CHEMBL1144191, “Synthesis and evaluation of a spiro-isobenzofuranone class of histamine H3 receptor inverse agonists” (Bioorg Med Chem Lett, 2008)
# What was measured:
# Histamine H3 receptor = Histamine H3 receptor (Homo sapiens, UniProt Q9Y5N1); experiment: Inverse agonist activity at human cloned histamine H3 receptor assessed as inhibition of (R)-alpha-methylhistamine-induced [35S]GTPgammaS binding; type: functional
# Summary of the method: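 [35S]GTPγS binding assay in membranes isolated from cells transfected with cloned human H3 receptors.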
# Histamine H4 receptor = Histamine H4 receptor (Homo sapiens, UniProt Q9H3N8); experiment: Inhibition of histamine H4 receptor
# [1] = Half life in Sprague-Dawley rat at 1 mg/kg, iv; type: ADME, organism-based; set-up: dose 1 mg/kg, route intravenous; settings: in vivo
# Summary of the method: (§1)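 Sprague-Dawley rats, n = 3, mean values reported; dosed iv at 1 mg/kg or orally at 3 mg/kg. Parameters derived from the plasma profile: half-life, Vdss, plasma clearance (iv), Tmax, Cmax and oral bioavailability (po).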
# [2] = Metabolic stability in cryopreserved rat hepatocytes assessed as hepatic clearance by serum incubation method; type: ADME, cell-based, Liver, Hepatocyte
# Summary of the method: (§2)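 Hepatic clearance estimated by the serum incubation method in human and rat hepatocytes, expressed as mL/min/kg.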
# [3] = Metabolic stability in cryopreserved human hepatocytes assessed as hepatic clearance by serum incubation method; type: ADME, cell-based, Liver, Hepatocyte; summary of the method: as §2
# [4] = Volume of distribution at steady state in Sprague-Dawley rat at 1 mg/kg, iv; type: ADME, organism-based; set-up: dose 1 mg/kg, route intravenous; settings: in vivo, read-out: Vdss; summary of the method: as §1
# [5] = Plasma clearance in Sprague-Dawley rat at 1 mg/kg, iv; type: ADME, organism-based; set-up: dose 1 mg/kg, route intravenous; summary of the method: as §1
# [6] = Half life in Sprague-Dawley rat at 3 mg/kg, po; type: ADME, organism-based; set-up: dose 3 mg/kg, route oral; settings: in vivo; summary of the method: as §1
# [7] = Tmax in Sprague-Dawley rat at 3 mg/kg, po; type: ADME, organism-based; set-up: dose 3 mg/kg, route oral; settings: in vivo; summary of the method: as §1
# [8] = Cmax in Sprague-Dawley rat at 3 mg/kg, po; type: ADME, organism-based; set-up: dose 3 mg/kg, route oral; settings: in vivo; summary of the method: as §1
# Histamine H1 receptor = Histamine H1 receptor (Homo sapiens, UniProt P35367); experiment: Inhibition of histamine H1 receptor
# [9] = Plasma concentration in Sprague-Dawley rat at 10 mg/kg, po after 2 hrs; type: ADME, organism-based; set-up: dose 10 mg/kg, route oral; settings: read-out: Drug uptake
# Summary of the method: (§3)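 SD rats, n = 3 (mean), dosed orally at 10 mg/kg. Plasma, brain and cerebrospinal fluid levels measured at 2 h post-dose; brain expressed as nmol/g, plasma and CSF as µM.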
# [10] = Drug concentration in Sprague-Dawley rat cerebrospinal fluid at 10 mg/kg, po after 2 hrs; type: ADME, organism-based; set-up: dose 10 mg/kg, route oral; settings: read-out: Drug uptake; summary of the method: as §3
# Histamine H2 receptor = Histamine H2 receptor (Homo sapiens, UniProt P25021); experiment: Inhibition of histamine H2 receptor
# [11] = Bioavailability in Sprague-Dawley rat at 3 mg/kg, po; type: ADME, organism-based; settings: in vivo; summary of the method: as §1
# Brain [12] = experiment: Drug concentration in Sprague-Dawley rat brain at 10 mg/kg, po after 2 hrs; type: ADME, organism-based; set-up: dose 10 mg/kg, route oral; settings: in vivo; summary of the method: as §3
# LLC-PK1 [13] = experiment: Ratio of permeability from basolateral to apical over apical to basolateral side of pig LLC-PK1 cells transfected with mouse MDR1a by P-gp transport assay; type: ADME, cell-based, Sus scrofa
# Summary of the method: (§4)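 Transcellular transport measured across LLC-PK1 cell monolayers transfected with human MDR1 or mouse mdr1a. Ratio computed as (B-to-A)/(A-to-B) permeability; mean of n ≥ 3. Ratio above 3.0 taken to indicate a P-gp substrate.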
# Brain [14] = experiment: Drug concentration in Sprague-Dawley rat brain at 1 mg/kg, iv after 10 mins; type: ADME, organism-based; set-up: dose 1 mg/kg, route intravenous; settings: in vivo
# Summary of the method: (§5)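 SD rats, n = 3 (mean), dosed iv at 1 mg/kg. Plasma, brain and CSF levels measured 10 min after dosing; brain expressed as nmol/g, plasma and CSF as µM.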
# LLC-PK1 [15] = experiment: Ratio of permeability from basolateral to apical over apical to basolateral side of pig LLC-PK1 cells transfected with human MDR1 by P-gp transport assay; type: ADME, cell-based, Sus scrofa; summary of the method: as §4
# [16] = biological target: Voltage-gated inwardly rectifying potassium channel KCNH2 (Homo sapiens, UniProt Q12809); experiment: Displacement of [35S]N-[(4R)-1'-[(2R)-6-cyano-1,2,3,4-tetrahydro-2-naphthalenyl]-3,4-dihydro-4-hydroxyspiro[2H-1-benzopyran-2,4'-piperidin]-6-yl]methanesulfonamide from human ERG in HEK293 cells; type: cell-based
# [17] = Drug concentration in Sprague-Dawley rat cerebrospinal fluid at 1 mg/kg, iv after 10 mins; type: ADME, organism-based; set-up: dose 1 mg/kg, route intravenous; settings: read-out: Drug uptake; summary of the method: as §5
# [18] = Plasma concentration in Sprague-Dawley rat at 1 mg/kg, iv after 10 mins; type: ADME, organism-based; set-up: dose 1 mg/kg, route intravenous; settings: read-out: Drug uptake; summary of the method: as §5
# Sequence of Histamine H3 receptor (Q9Y5N1 whole entry): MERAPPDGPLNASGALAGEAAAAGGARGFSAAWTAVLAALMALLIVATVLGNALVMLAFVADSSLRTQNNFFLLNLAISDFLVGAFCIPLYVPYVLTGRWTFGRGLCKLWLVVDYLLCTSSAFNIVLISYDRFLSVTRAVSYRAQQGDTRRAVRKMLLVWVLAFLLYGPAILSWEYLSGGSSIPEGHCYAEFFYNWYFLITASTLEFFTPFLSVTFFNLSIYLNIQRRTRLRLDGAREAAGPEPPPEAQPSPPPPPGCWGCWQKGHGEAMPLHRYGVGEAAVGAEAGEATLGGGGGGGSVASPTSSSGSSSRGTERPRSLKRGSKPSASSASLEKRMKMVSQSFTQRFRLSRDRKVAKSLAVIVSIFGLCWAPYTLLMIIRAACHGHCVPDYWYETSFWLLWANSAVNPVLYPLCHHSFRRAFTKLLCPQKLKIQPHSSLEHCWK
# Sequence of Histamine H4 receptor (Q9H3N8 whole entry): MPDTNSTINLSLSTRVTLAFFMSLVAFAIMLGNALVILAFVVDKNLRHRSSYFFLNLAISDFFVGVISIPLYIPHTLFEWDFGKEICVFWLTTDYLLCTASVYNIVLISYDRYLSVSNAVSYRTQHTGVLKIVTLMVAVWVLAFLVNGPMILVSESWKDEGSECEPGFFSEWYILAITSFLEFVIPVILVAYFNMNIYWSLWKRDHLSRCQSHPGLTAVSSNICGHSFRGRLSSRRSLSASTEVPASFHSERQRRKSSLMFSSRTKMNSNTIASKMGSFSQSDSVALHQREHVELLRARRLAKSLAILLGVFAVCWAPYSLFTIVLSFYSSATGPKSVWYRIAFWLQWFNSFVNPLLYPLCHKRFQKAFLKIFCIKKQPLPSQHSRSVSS
# Sequence of Histamine H1 receptor (P35367 whole entry): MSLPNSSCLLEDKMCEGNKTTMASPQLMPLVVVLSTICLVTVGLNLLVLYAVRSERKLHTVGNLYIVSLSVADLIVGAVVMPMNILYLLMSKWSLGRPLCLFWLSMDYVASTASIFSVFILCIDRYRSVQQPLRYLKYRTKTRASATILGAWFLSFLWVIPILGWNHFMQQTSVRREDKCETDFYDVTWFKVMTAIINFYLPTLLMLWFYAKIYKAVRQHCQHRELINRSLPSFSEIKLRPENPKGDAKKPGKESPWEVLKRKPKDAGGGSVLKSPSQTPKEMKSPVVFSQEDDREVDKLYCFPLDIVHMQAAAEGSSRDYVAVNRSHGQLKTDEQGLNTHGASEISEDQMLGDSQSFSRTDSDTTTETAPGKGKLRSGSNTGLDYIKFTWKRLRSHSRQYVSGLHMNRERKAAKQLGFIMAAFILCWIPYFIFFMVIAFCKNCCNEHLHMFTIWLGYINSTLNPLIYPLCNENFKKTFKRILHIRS
# Sequence of Histamine H2 receptor (P25021 whole entry): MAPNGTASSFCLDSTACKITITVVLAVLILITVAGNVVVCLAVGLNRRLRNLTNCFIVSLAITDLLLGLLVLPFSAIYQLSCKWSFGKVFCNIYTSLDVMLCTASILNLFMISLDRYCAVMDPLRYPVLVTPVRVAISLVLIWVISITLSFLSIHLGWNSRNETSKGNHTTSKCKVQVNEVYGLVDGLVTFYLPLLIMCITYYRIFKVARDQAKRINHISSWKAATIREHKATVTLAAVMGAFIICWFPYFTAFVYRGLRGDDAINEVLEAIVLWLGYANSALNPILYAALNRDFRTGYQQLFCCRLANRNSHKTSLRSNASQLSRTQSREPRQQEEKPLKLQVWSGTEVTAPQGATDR
# Sequence of Voltage-gated inwardly rectifying potassium channel KCNH2 (Q12809 whole entry): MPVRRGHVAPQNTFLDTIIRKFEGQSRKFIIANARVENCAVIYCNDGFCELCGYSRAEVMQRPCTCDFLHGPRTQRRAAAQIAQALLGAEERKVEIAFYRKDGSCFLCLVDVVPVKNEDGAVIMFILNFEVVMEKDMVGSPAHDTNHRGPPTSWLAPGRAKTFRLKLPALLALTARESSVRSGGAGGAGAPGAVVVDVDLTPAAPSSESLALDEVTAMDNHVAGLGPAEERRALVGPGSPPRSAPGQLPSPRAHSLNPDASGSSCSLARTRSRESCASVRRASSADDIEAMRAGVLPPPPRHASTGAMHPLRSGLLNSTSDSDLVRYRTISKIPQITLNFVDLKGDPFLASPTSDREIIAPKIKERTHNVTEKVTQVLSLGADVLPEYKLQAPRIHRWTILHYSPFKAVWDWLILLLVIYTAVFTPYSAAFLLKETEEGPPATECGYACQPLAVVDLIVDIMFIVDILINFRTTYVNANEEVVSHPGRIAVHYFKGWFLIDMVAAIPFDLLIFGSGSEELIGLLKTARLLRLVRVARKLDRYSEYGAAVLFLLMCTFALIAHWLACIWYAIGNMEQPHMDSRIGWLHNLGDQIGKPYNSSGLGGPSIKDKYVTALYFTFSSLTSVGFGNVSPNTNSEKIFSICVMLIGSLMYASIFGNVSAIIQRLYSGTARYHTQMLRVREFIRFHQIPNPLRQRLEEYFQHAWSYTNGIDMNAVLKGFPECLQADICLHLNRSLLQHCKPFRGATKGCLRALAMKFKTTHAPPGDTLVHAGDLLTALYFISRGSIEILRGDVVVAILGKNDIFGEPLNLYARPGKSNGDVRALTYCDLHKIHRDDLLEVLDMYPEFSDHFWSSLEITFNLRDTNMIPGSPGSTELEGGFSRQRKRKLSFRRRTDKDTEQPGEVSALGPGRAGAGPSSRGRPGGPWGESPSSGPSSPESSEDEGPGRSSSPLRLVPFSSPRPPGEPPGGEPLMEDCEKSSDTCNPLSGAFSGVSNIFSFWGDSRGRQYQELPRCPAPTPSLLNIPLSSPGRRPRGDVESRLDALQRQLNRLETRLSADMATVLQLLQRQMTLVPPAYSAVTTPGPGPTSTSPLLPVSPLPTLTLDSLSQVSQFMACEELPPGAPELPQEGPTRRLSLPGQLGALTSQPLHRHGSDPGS
smiles,measurement,setting,value
CN(CCN1CCCCC1)C(=O)N1CCC(C#N)(c2ccccc2)CC1,IC50,Histamine H3 receptor,267 nM
CN(CCN1CCCCC1)C(=O)N1CCC2(CC1)OC(=O)c1ccccc12,IC50,Histamine H3 receptor,21 nM
CN(CCN1CCCCC1)C(=O)N1CCC2(CC1)OCc1ccccc12,IC50,Histamine H3 receptor,387 nM
COc1cccc2c1[C@]1(CC[C@@H](C(=O)N(C)CCN3CCCCC3)CC1)OC2=O,IC50,Histamine H3 receptor,3.6 nM
CN(CCN1CCCCC1)C(=O)N1CCC(Cc2ccccc2)CC1,IC50,Histamine H3 receptor,393 nM
CN(CCN1CCCCC1)C(=O)N1CCN(c2ccccc2Cl)CC1,IC50,Histamine H3 receptor,> 1000 nM
CN(CCN1CCCCC1)C(=O)N1CCN(c2cccc(Cl)c2)CC1,IC50,Histamine H3 receptor,297 nM
CN(CCN1CCCCC1)C(=O)N1CCC2(CC1)Cc1ccccc1C(=O)O2,IC50,Histamine H3 receptor,380 nM
CN(CCN1CCCCC1)C(=O)N1CCC(c2cccc3ccccc23)CC1,IC50,Histamine H3 receptor,343 nM
CN(CCN1CCCCC1)C(=O)N1CCC(c2ccccc2)CC1,IC50,Histamine H3 receptor,893 nM
CN(CCN1CCCCC1)C(=O)N1CCC(O)(c2ccccc2)CC1,IC50,Histamine H3 receptor,> 1000 nM
CN(CCN1CCCCC1)C(=O)N1CCN(c2ccccc2)CC1,IC50,Histamine H3 receptor,506 nM
CN(CCN1CCCCC1)C(=O)N1CCN(c2ccc(Cl)cc2)CC1,IC50,Histamine H3 receptor,160 nM
CN(CCN1CCCCC1)C(=O)N1CCC(C(C)(C)C)CC1,IC50,Histamine H3 receptor,> 1000 nM
CN(CCN1CCCCC1)C(=O)N1CCC2(CC1)NC(=O)c1ccccc1N2,IC50,Histamine H3 receptor,560 nM
CN(CCN1CCCCC1)C(=O)N1CCC(c2ccc3ccccc3c2)CC1,IC50,Histamine H3 receptor,110 nM
CN(CCN1CCCCC1)C(=O)N1CCC2(CC1)CC(=O)c1ccccc1O2,IC50,Histamine H3 receptor,68 nM
CN(CCN1CCCCC1)C(=O)N1CCC2(CC1)c1ccccc1C(=O)N2C,IC50,Histamine H3 receptor,45 nM
CN(CCN1CCCCC1)C(=O)N1CCC2(CC1)Cc1ccccc1C2,IC50,Histamine H3 receptor,530 nM
CN(CCN1CCCCC1)C(=O)N1CCc2ccccc2C1,IC50,Histamine H3 receptor,680 nM
CN(CCN1CCCCC1)C(=O)N1CCC2(CC1)NC(=O)c1ccccc12,IC50,Histamine H3 receptor,53 nM
CN(CCN1CCCCC1)C(=O)N1CCC(C(=O)c2ccccc2)CC1,IC50,Histamine H3 receptor,237 nM
COc1ccc2c(c1)[C@]1(CC[C@@H](C(=O)N(C)CCN3CCCCC3)CC1)OC2=O,IC50,Histamine H3 receptor,18 nM
COc1ccc2c(c1)C(=O)O[C@]21CC[C@H](C(=O)N(C)CCN2CCCCC2)CC1,IC50,Histamine H3 receptor,0.54 nM
same,IC50,Histamine H4 receptor,> 10000 nM
same,half-life,[1],1.4 h
same,CLhep predicted,[2],54 mL/min/kg
same,CLhep predicted,[3],18 mL/min/kg
same,Vd,[4],7.2 L/kg
same,clearance,[5],74 mL/min/kg
same,half-life,[6],1.4 h
same,Tmax,[7],0.3 h
same,Cmax,[8],60 nM
same,IC50,Histamine H1 receptor,> 10000 nM
same,concentration at 2 h,[9],270 nM
same,concentration at 2 h,[10],58 nM
same,IC50,Histamine H2 receptor,> 10000 nM
same,bioavailability,[11],7%
same,Drug uptake,Brain [12],0.48 nmol/g
CN(CCN1CCCCC1)C(=O)[C@H]1CC[C@@]2(CC1)OC(=O)c1ccccc12,IC50,Histamine H3 receptor,0.72 nM
same,IC50,Histamine H4 receptor,> 10000 nM
same,CLhep predicted,[2],59 mL/min/kg
same,CLhep predicted,[3],18 mL/min/kg
same,Ratio,LLC-PK1 [13],2
same,Drug uptake,Brain [14],2.4 nmol/g
same,Ratio,LLC-PK1 [15],1.2
same,clearance,[5],97 mL/min/kg
same,IC50,[16],> 10000 nM
same,concentration at 10 min,[17],370 nM
same,IC50,Histamine H1 receptor,> 10000 nM
same,IC50,Histamine H2 receptor,> 10000 nM
same,concentration at 10 min,[18],1500 nM
CN(CCN1CCCCC1)C(=O)N1CCC2(CC1)CC(=O)c1ccccc12,IC50,Histamine H3 receptor,43 nM
CN(CCN1CCCCC1)C(=O)N1CCC2(CC1)NC(=O)Cc1ccccc12,IC50,Histamine H3 receptor,783 nM
CN(CCN1CCCCC1)C(=O)N1CCC2(CC1)OC(=O)Nc1ccccc12,IC50,Histamine H3 receptor,> 1000 nM
CN(CCN1CCCCC1)C(=O)N1CCC(c2ccccc2)(c2ccccc2)CC1,IC50,Histamine H3 receptor,98 nM
